Test results published in ChEMBL document CHEMBL3097989, “Antimicrobial activity of de novo designed cationic peptides against multi-resistant clinical isolates” (Eur J Med Chem, 2014).
Where a SMILES comes first, the peptide text is derived from it.

What was measured:
[1] = Toxicity in human RBC assessed as hemolytic activity relative to control; format: cell-based, Erythrocyte; conditions: red blood cells (RBC), read-out: Activity
Procedure, shortened: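 Heparinized human whole blood diluted 3x in PBS and centrifuged 10 min at 1500 rpm, repeated three times. Cells resuspended to 10% (v/v), then diluted to about 0.5% (v/v). Peptides added at various concentrations for 30 min at 37 °C. Supernatant absorbance read at 550 nm. Lysis calculated against buffer (0%) and water (100%). Readings taken in triplicate and averaged.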

Acinetobacter sp. [2] = assay: Antibacterial activity against Acinetobacter sp. M5282 clinical isolate expressing blaOXA-51 gene by microdilution test; format: functional
Procedure, shortened: (§1)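 MIC by standard broth microdilution following CLSI recommendations, in Mueller Hinton broth supplemented with Ca²⁺ (20-25mg/L) and Mg²⁺ (10-12.5mg/L); peptides tested against a panel of multi-resistant clinical isolates plus ATCC reference strains.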

Acinetobacter sp. [3] = assay: Antibacterial activity against Acinetobacter sp. M13523 clinical isolate expressing blaOXA-51 gene by microdilution test; format: functional; procedure, shortened: as §1
Klebsiella pneumoniae [4] = assay: Antibacterial activity against Klebsiella pneumoniae M7647 clinical isolate expressing blaVIM, blaCTX-M-2, blaTEM-1 and blaSHV-1 gene by microdilution test; format: functional; procedure, shortened: as §1
Staphylococcus hominis [5] = assay: Antibacterial activity against Staphylococcus hominis M2967 clinical isolate expressing mecA gene by microdilution test; format: functional
Procedure, shortened: (§2)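 MIC by standard broth microdilution following CLSI recommendations, in Mueller Hinton broth supplemented with Ca²⁺ (20-25 mg/L) and Mg²⁺ (10-12.5 mg/L); ATCC reference strains included in the panel.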

Staphylococcus aureus [6] = assay: Antibacterial activity against Staphylococcus aureus M6794 clinical isolate expressing mecA gene by microdilution test; format: functional; procedure, shortened: as §2
Pseudomonas aeruginosa [7] = assay: Antibacterial activity against Pseudomonas aeruginosa ATCC 27853 by microdilution test; format: functional; procedure, shortened: as §1
Klebsiella pneumoniae [8] = assay: Antibacterial activity against Klebsiella pneumoniae M9491 clinical isolate expressing blaMOX gene by microdilution test; format: functional; procedure, shortened: as §1
Enterococcus faecalis [9] = assay: Antibacterial activity against Enterococcus faecalis M4992 clinical isolate expressing vanA gene by microdilution test; format: functional; procedure, shortened: as §1
Enterococcus faecium [10] = assay: Antibacterial activity against Enterococcus faecium M6261 by microdilution test; format: functional; procedure, shortened: as §1
Pseudomonas aeruginosa [11] = assay: Antibacterial activity against Pseudomonas aeruginosa M5200 clinical isolate expressing blaVIM and blaGES-1 gene by microdilution test; format: functional; procedure, shortened: as §2
Staphylococcus aureus [12] = assay: Antibacterial activity against Staphylococcus aureus M6784 clinical isolate expressing mecA gene by microdilution test; format: functional; procedure, shortened: as §2
Pseudomonas aeruginosa [13] = assay: Antibacterial activity against Pseudomonas aeruginosa M5109 clinical isolate expressing blaVIM and blaGES-1 gene by microdilution test; format: functional; procedure, shortened: as §2
Staphylococcus aureus [14] = assay: Antibacterial activity against Staphylococcus aureus ATCC 29213 by microdilution test; format: functional; procedure, shortened: as §2
Enterococcus faecium [15] = assay: Antibacterial activity against Enterococcus faecium M2619 clinical isolate expressing vanB gene by microdilution test; format: functional; procedure, shortened: as §1
Acinetobacter sp. [16] = assay: Antibacterial activity against Acinetobacter sp. M5949 clinical isolate expressing blaOXA-23 and blaOXA-GVI gene by microdilution test; format: functional; procedure, shortened: as §1
Enterococcus faecalis [17] = assay: Antibacterial activity against Enterococcus faecalis ATCC 29212 by microdilution test; format: functional; procedure, shortened: as §1
Pseudomonas aeruginosa [18] = assay: Antibacterial activity against Pseudomonas aeruginosa M11005 clinical isolate expressing blaKPC-2 gene by microdilution test; format: functional; procedure, shortened: as §1
Staphylococcus hominis [19] = assay: Antibacterial activity against Staphylococcus hominis M2973 clinical isolate expressing mecA gene by microdilution test; format: functional; procedure, shortened: as §2
Acinetobacter sp. [20] = assay: Antibacterial activity against Acinetobacter sp. M5277 clinical isolate expressing blaPER gene by microdilution test; format: functional; procedure, shortened: as §1
Enterococcus faecalis [21] = assay: Antibacterial activity against Enterococcus faecalis ATCC 51299 clinical isolate expressing vanB gene by microdilution test; format: functional; procedure, shortened: as §1
Klebsiella pneumoniae [22] = assay: Antibacterial activity against Klebsiella pneumoniae M9140 clinical isolate expressing blaCIT gene by microdilution test; format: functional; procedure, shortened: as §1
Acinetobacter sp. [23] = assay: Antibacterial activity against Acinetobacter sp. M9013 clinical isolate expressing blaOXA-51 and blaIMP gene by microdilution test; format: functional; procedure, shortened: as §1
[24] = tested on: Staphylococcus epidermidis; assay: Antibacterial activity against Staphylococcus epidermidis M2921 clinical isolate expressing mecA gene by microdilution test; format: functional; procedure, shortened: as §2
Escherichia coli = assay: Antibacterial activity against Escherichia coli PABC11 clinical isolate expressing blaCTX-M-2 gene by microdilution test; format: functional; procedure, shortened: as §1
Enterococcus faecalis [25] = assay: Antibacterial activity against Enterococcus faecalis M4899 clinical isolate expressing vanB gene by microdilution test; format: functional; procedure, shortened: as §1
Klebsiella pneumoniae [26] = assay: Antibacterial activity against Klebsiella pneumoniae PFAV3 by microdilution test; format: functional; procedure, shortened: as §1
Staphylococcus aureus [27] = assay: Antibacterial activity against Staphylococcus aureus M6820 clinical isolate expressing mecA gene by microdilution test; format: functional; procedure, shortened: as §2
Pseudomonas aeruginosa [28] = assay: Antibacterial activity against Pseudomonas aeruginosa M7728 clinical isolate expressing blaIMP gene by microdilution test; format: functional; procedure, shortened: as §2
Pseudomonas aeruginosa [29] = assay: Antibacterial activity against Pseudomonas aeruginosa M13513 clinical isolate expressing blaKPC-2 gene by microdilution test; format: functional; procedure, shortened: as §1
Staphylococcus aureus [30] = assay: Antibacterial activity against Staphylococcus aureus P33 clinical isolate expressing msrA gene by microdilution test; format: functional; procedure, shortened: as §2

Compound | hemolysis [1] [%] | MIC90 (Acinetobacter sp. [2]) [µg/mL] | MIC90 (Acinetobacter sp. [3]) [µg/mL] | MIC90 (Klebsiella pneumoniae [4]) [µg/mL] | MIC90 (Staphylococcus hominis [5]) [µg/mL] | MIC90 (Staphylococcus aureus [6]) [µg/mL] | MIC90 (Pseudomonas aeruginosa [7]) [µg/mL] | MIC90 (Klebsiella pneumoniae [8]) [µg/mL] | MIC90 (Enterococcus faecalis [9]) [µg/mL] | MIC90 (Enterococcus faecium [10]) [µg/mL] | MIC90 (Pseudomonas aeruginosa [11]) [µg/mL] | MIC90 (Staphylococcus aureus [12]) [µg/mL] | MIC90 (Pseudomonas aeruginosa [13]) [µg/mL] | MIC90 (Staphylococcus aureus [14]) [µg/mL] | MIC90 (Enterococcus faecium [15]) [µg/mL] | MIC90 (Acinetobacter sp. [16]) [µg/mL] | MIC90 (Enterococcus faecalis [17]) [µg/mL] | MIC90 (Pseudomonas aeruginosa [18]) [µg/mL] | MIC90 (Staphylococcus hominis [19]) [µg/mL] | MIC90 (Acinetobacter sp. [20]) [µg/mL] | also measured
H-WPKWWKWKRRWGRKKAKKRRG-NH2 | 3.4 | 64 | 64 | > 1020 | 8 | 32 | 64 | 1020 | 128 | 32 | 64 | 32 | 128 | 32 | 32 | 256 | 64 | 64 | 4 | 64 | MIC90 (Enterococcus faecalis [21]): 256 µg/mL; MIC90 (Klebsiella pneumoniae [22]): 1020 µg/mL; MIC90 (Acinetobacter sp. [23]): 32 µg/mL; MIC90 [24]: 8 µg/mL; MIC90 (Escherichia coli): 128 µg/mL; MIC90 (Enterococcus faecalis [25]): 256 µg/mL; MIC90 (Klebsiella pneumoniae [26]): 1020 µg/mL; MIC90 (Staphylococcus aureus [27]): 64 µg/mL; MIC90 (Pseudomonas aeruginosa [28]): 128 µg/mL; MIC90 (Pseudomonas aeruginosa [29]): 32 µg/mL; MIC90 (Staphylococcus aureus [30]): 32 µg/mL
H-GLLKKWLKKWKEFKRIVGY-NH2 | 39.8 | 8 | 4 | 32 | 8 | 64 | 64 | 64 | 128 | 16 | 64 | 32 | 64 | 64 | 16 | 16 | 128 | 64 | 4 | 8 | MIC90 (Enterococcus faecalis [21]): 256 µg/mL; MIC90 (Klebsiella pneumoniae [22]): 32 µg/mL; MIC90 (Acinetobacter sp. [23]): 8 µg/mL; MIC90 [24]: 8 µg/mL; MIC90 (Escherichia coli): 32 µg/mL; MIC90 (Enterococcus faecalis [25]): 128 µg/mL; MIC90 (Klebsiella pneumoniae [26]): 128 µg/mL; MIC90 (Staphylococcus aureus [27]): 128 µg/mL; MIC90 (Pseudomonas aeruginosa [28]): 64 µg/mL; MIC90 (Pseudomonas aeruginosa [29]): 64 µg/mL; MIC90 (Staphylococcus aureus [30]): 128 µg/mL
CC[C@H](C)[C@H](N)C(=O)N[C@@H](CC(C)C)C(=O)N[C@@H](CCCNC(=N)N)C(=O)N[C@@H](Cc1c[nH]c2ccccc12)C(=O)N1CCC[C@H]1C(=O)N[C@@H](Cc1c[nH]c2ccccc12)C(=O)N[C@@H](Cc1c[nH]c2ccccc12)C(=O)N1CCC[C@H]1C(=O)N[C@@H](Cc1c[nH]c2ccccc12)C(=O)N[C@@H](CCCNC(=N)N)C(=O)N[C@@H](CCCNC(=N)N)C(=O)N[C@@H](CCCCN)C(N)=O.Cl.Cl.Cl.Cl.Cl [OMIGANAN PENTAHYDROCHLORIDE] (H-ILRWPWWPWRRK-NH2) | 10 | 8 | 32 | 1020 | 4 | 64 | 256 | 128 | 128 | 16 | 512 | 32 | 256 | 32 | 16 | 32 | 128 | 512 | 4 | 32 | MIC90 (Enterococcus faecalis [21]): 256 µg/mL; MIC90 (Klebsiella pneumoniae [22]): 64 µg/mL; MIC90 (Acinetobacter sp. [23]): 32 µg/mL; MIC90 [24]: 8 µg/mL; MIC90 (Escherichia coli): 64 µg/mL; MIC90 (Enterococcus faecalis [25]): 256 µg/mL; MIC90 (Klebsiella pneumoniae [26]): 128 µg/mL; MIC90 (Staphylococcus aureus [27]): 128 µg/mL; MIC90 (Pseudomonas aeruginosa [28]): 512 µg/mL; MIC90 (Pseudomonas aeruginosa [29]): 256 µg/mL; MIC90 (Staphylococcus aureus [30]): 32 µg/mL
H-RIVQRIKKWLLKWKKLGY-NH2 | 9.5 | 64 | 64 | 32 | 8 | 64 | 64 | 64 | 128 | 16 | 64 | 32 | 64 | 32 | 16 | 256 | 128 | 128 | 4 | 64 | MIC90 (Enterococcus faecalis [21]): 256 µg/mL; MIC90 (Klebsiella pneumoniae [22]): 32 µg/mL; MIC90 (Acinetobacter sp. [23]): 32 µg/mL; MIC90 [24]: 8 µg/mL; MIC90 (Escherichia coli): 32 µg/mL; MIC90 (Enterococcus faecalis [25]): 256 µg/mL; MIC90 (Klebsiella pneumoniae [26]): 128 µg/mL; MIC90 (Staphylococcus aureus [27]): 64 µg/mL; MIC90 (Pseudomonas aeruginosa [28]): 64 µg/mL; MIC90 (Pseudomonas aeruginosa [29]): 64 µg/mL; MIC90 (Staphylococcus aureus [30]): 64 µg/mL
